Screening results: PubChem BioAssay, Sanford-Burnham Center for Chemical Genomics
An excerpt weighted towards active compounds, which were near 1.6% of everything screened.
FLuc inhib CS – firefly luciferase enzyme inhibitors, primary screen, artefact control for luciferase-based inhibitor screens, biochemical, luminescence, ATPLite. 10 min. inhibition, % at 10 µM. hit rate 1.5% among 200,000. AID 1006, 2008;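 active means inhibition above about 50% when tested at 10 µM, limit read from the data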
Target sequence (P08659 whole entry, looked up): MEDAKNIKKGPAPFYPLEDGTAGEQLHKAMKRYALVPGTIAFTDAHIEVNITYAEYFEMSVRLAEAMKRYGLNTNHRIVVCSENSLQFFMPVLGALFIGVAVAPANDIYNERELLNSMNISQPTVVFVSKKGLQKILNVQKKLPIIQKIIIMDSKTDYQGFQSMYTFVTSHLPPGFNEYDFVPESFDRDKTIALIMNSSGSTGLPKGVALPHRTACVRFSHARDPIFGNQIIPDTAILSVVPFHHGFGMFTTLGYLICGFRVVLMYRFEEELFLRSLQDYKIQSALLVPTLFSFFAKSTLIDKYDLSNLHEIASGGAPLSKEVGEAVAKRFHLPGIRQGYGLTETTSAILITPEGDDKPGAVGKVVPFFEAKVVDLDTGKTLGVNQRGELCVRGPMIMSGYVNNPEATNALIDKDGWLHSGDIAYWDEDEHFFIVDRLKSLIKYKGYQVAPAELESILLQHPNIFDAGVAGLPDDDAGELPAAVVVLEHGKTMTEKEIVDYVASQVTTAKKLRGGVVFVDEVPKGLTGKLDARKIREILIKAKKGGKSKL
TRAIL sens C8 – viability loss with TRAIL in NB7+C8 cells, primary screen, TRAIL sensitizer project, cell-based, ATPlite luminescence. inhibition (viability loss, TRAIL sensitization), % at 10 µM. hit rate 1% among 360,000. AID 624354, 2012;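 active means compounds causing at least 50% loss of cell viability in the single-dose screen, relative to plate controls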
FLuc stim CS – FLuc activators, initial screening, artefact control for FLuc-dependent activation tests, biochemical, ATPlite luminescence | Luciferin 4-monooxygenase (Photinus pyralis), P08659 | ATPlite luciferase biochemical, 10 min; 0 = ATP-free wells, 1 = DMSO control | activation factor at 10 µM | 200,000 tested, under 10 active | AID 1027, 2008;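 active means luciferase activation factor, scaled between plate controls, of at least 2 with compound at 10 µM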
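Assay system – cell-free luciferase reagent · Medium – PBS-based ATP solution · Dosing – test compounds dosed from 2 mM stocks in 100% DMSO · Timing – 10 min, room temperature · Technique – light output (luminescence) · Measure – luminescence gain marking luciferase activators · Controls – No-ATP low control, compound-free enzyme-plus-ATP high control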
PPC-1+TRAIL kill – compounds killing PPC-1 cancer cells with TRAIL present, primary screen, TRAIL potentiator project, ATPLite luminescence, uHTS | hit rate 0.41% among 220,000 | cell killing (% activity), % at 4 µM or 5 µM | PPC-1 cells + TRAIL, ATPLite viability luminescence | AID 1443, 2008;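 active means cell killing above 50% in the first pass at 4 µM, then a duplicate retest at 5 µM averaging 50% or more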;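 further: plate controls were cells with TRAIL plus DMSO for no effect and medium-only wells lacking cells for full effect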
Starred values were filed as active, the others as inactive; x = no result shown.

SMILES	FLuc inhib CS	TRAIL sens C8	FLuc stim CS	PPC-1+TRAIL kill
CC1CC(C)(C)Nc2ccc(OC(=O)c3ccco3)cc21 (configuration not stated)	60.4*	34.1	0.4	11.6
CCOC(=O)Cc1csc(NC(=O)/C=C/c2ccco2)n1	x	22.7	x	15.9
COc1ccc(CNC(=O)COC(=O)c2ccc(Br)cc2)cc1	0.2	-4.4	1	15.6
N#Cc1c(-n2cccc2/C=N/O)sc2c1CCCC2	-4.8	13.4	1	10.7
COC(=O)c1ccc(-c2nc3cc(N)ccc3o2)cc1	82.9*	55.9*	0.2	32.4
COc1ccc(CC(=O)O/N=C(\N)c2ccccc2)cc1OC	x	14.2	x	x
Cc1cc(NC(=O)c2ccc(Cl)cc2)cc(C)c1OCC(=O)N1CCOCC1	x	53.9*	x	x
CCc1nc2c(OCC(=O)C(C)(C)C)cccn2c1N(C)C(=O)CC(C)C	x	-6.5	x	x
O=C([C@@H]1CCCN1C1=NS(=O)(=O)c2ccccc21)N1CCN(c2ccccc2)CC1	x	-5.2	x	x
COc1ccc(NC(=O)c2cc3ccccn3n2)cc1	80.5*	1.0	0.2	48.4
Cc1ccc(C(=O)COC(=O)c2cc(=O)[nH]c3ccccc23)cc1C	55.2*	13.0	0.4	6.2
CC(=O)c1c(C)[nH]c(C(=O)Nc2nc(-c3ccc(Cl)cc3)cs2)c1C	-1.6	13.0	1	21.6
CCn1nc(C)c(CN2CCC(C(=O)Nc3cccc(-c4cccc(Cl)c4)c3)CC2)c1C	x	37.0	x	x
O=C(Nc1nc2ccc(F)cc2s1)c1cccs1	50.5*	33.7	0.5	17.1
Cc1cccc(C(=O)O/N=C(\N)c2ccccn2)c1	x	86.7*	x	x
OCC[C@H]1C[C@H](O)[C@@H](O)[C@@]2(CCCO2)O1	x	-6.7	x	x
Cc1cc(/C=N/NC(=O)COc2cccc3cccnc23)c(C)n1-c1ccc(O)cc1	57.2*	-11.3	0.4	14.1
Cc1cccc(C)c1NC(=O)C1(C)CN(S(C)(=O)=O)CC(=O)N1CCc1ccccc1F (configuration not stated)	x	-14.2	x	x
COc1ccc(/C(N)=N/OC(=O)c2cccc([N+](=O)[O-])c2)cc1OC	-8.8	-6.5	1.1	41.6
O=C(COc1ccc(F)cc1)Nc1nc(-c2cccnc2)cs1	x	-0.7	x	x
CC(C)C(=O)Nc1ccc(-c2nc3ccccc3c(=O)o2)cc1	89.7*	47.9	0.1	30.8
O=C(Nc1ccccc1C(=O)O)c1ccc(NC(=O)C2CC2)cc1	x	65.3*	x	x
CCn1nnc(NC(=O)c2ccc(Br)o2)n1	x	-8.3	x	x
N/C(=N\OC(=O)c1cccc(F)c1)c1ccccn1	x	55.9*	x	x
O=C(Oc1ccc2ccccc2c1)c1ccco1	9.5	-1.5	0.9	12.5
SMILES	FLuc inhib CS	TRAIL sens C8	FLuc stim CS	PPC-1+TRAIL kill
CCOC(=O)N1CCC(Nc2c(N3CCN(c4cc(Cl)ccc4C)CC3)c(=O)c2=O)CC1	-10.6	22.6	1.1	7.5
O=C(NC(=S)N1CCOCC1)c1cn(-c2ccccc2)nc1-c1ccc(F)cc1	x	-0.6	x	x
O=C(O)c1cc(N2CCOCC2)nc2ccccc12	x	5.7	x	x
Cc1ccc(C(=O)Nc2ccc3c(c2)CCC3)o1	55.4*	33.0	0.4	47.0
Fc1cccc(NCCc2c[nH]c3ccccc23)n1	x	19.4	x	x
Cc1cccc(/C=N/NC(=O)c2ccc(Br)cc2)c1	53.7*	23.9	0.5	9.7
CCCCNC(=O)c1ccc(Cn2c(=S)[nH]c3c([nH]c4ccc(OC)cc43)c2=O)cc1	-5.7	70.4*	1.1	17.2
Cc1ccc(CSc2ccc(-c3ccco3)nn2)cc1	55.0*	40.3	0.4	30.9
COC(=O)c1nc(NC(=S)NC(=O)c2cccs2)sc1C	x	50.1*	x	x
Nc1nc(-c2cccnc2)nc2sc3c(c12)CCCC3	84.9*	60.1*	0.2	48.7
CCOc1ccc(C(=O)NCC(=O)OCC(=O)Nc2ccc(C)c(S(=O)(=O)N(C)C)c2)cc1	64.6*	2.2	0.4	24.8
CCOC(=O)c1ccc(-c2c(-c3ccccc3OC)sc3ccc(OC)cc23)cc1F	x	11.2	x	x
COc1ccc2oc(C(=O)Nc3ccc(C)cn3)c(C)c2c1	x	33.1	x	x
O=C(Nc1ccc(C(=O)O)cc1)/C(=C\C=C\c1ccccc1)NC(=O)c1ccccc1Br	x	50.0*	x	x
COc1ccc(Nc2nc3c([nH]2)c(=O)[nH]c(=O)n3C)cc1	1.9	1.1	1	13.2
S=C(Nc1ccc(Cl)cc1)c1nc2ccccc2s1	2.2	30.1	1	25.5
CCc1ccc(-c2cc(C(=O)O)c3ccccc3n2)s1	x	68.3*	x	x
Cc1ccc2oc(-c3cccc(NC(=O)Cn4cnc5c(=O)n(C)c(=O)n(C)c54)c3)nc2c1	33.1	x	0.7	29.4
Cc1ccc2nc(/C=C/c3cccc(F)c3)ccc2c1	51.7*	25.3	0.5	22.7
Cn1c(/C=C/c2ccc([N+](=O)[O-])o2)nc2ccccc2c1=O	-4.8	51.2*	1	6.9
COCCCN1C(=O)C(CC(=O)NC(c2ccccc2)c2ccccc2)CC(C(=O)N(C(C)C)C(C)C)=C1C (configuration not stated)	x	-0.6	x	x
COc1ccc(N(CC(=O)NC2CCCC2)C(=O)c2ccc(C)s2)cc1OC	x	13.1	x	x
C[C@@H]1CN([C@@H](C)CO)C(=O)CCCn2nncc2CO[C@H]1CN(C)S(=O)(=O)c1ccccc1F	x	-5.4	x	x
CN1/C(=C\C(=O)c2cccnc2)C(C)(C)c2ccccc21	-1.9	-10.2	1	-3.9
Cc1ccc(S(=O)(=O)N(C)C)cc1NC(=O)C(C)OC(=O)C1CCC1 (configuration not stated)	x	-4.5	x	x
SMILES	FLuc inhib CS	TRAIL sens C8	FLuc stim CS	PPC-1+TRAIL kill
COCC(=O)OC1CCn2c1nc1c2C(=O)C(C)=C(NC(C)=O)C1=O (configuration not stated)	x	69.2*	x	x
CC(C)(C)NC(=O)C(c1ccncc1)n1c(-c2ccc(C(F)(F)F)cc2)nc2ccccc21 (configuration not stated)	x	79.5*	x	x
O=C(c1cc(-c2ccc(F)cc2)on1)N1CCCc2ccccc21	29.7	2.4	0.7	-1.3
COc1ccc(OCC(=O)N(C)CC2COc3ccccc3O2)cc1 (configuration not stated)	x	-7.3	x	x
Clc1c(-c2ccccc2)nnn1-c1ccccc1	69.1*	21.0	0.3	8.7
Cc1cc2ncc(-c3ncc(C(F)(F)F)cc3Cl)cn2n1	73.4*	57.7*	0.3	36.2
CC(/C=N/Nc1nc2ccccc2[nH]1)=C\c1ccccc1	72.0*	38.2	0.3	18.6
c1ccc2c(NCCc3c[nH]c4ccccc34)c3ccccc3nc2c1	x	75.3*	x	x
O=[N+]([O-])c1c(Nc2cccc(O)c2)cc(Cl)c2nonc12	x	59.0*	x	x
O=C1/C(=N\S(=O)(=O)c2cccs2)C([n+]2cccc(Cc3ccccc3)c2)=C([O-])c2ccccc21	x	48.0*	x	29.6
